Experimental findings from ChEMBL document CHEMBL4433213, “Investigation on 2',3'-O-Substituted ATP Derivatives and Analogs as Novel P2X3 Receptor Antagonists” (ACS Med Chem Lett, 2019) are described below.

Assay [1] addresses T1, P2X purinoceptor 3 (Mus musculus) (UniProt Q3UR32).
T1 sequence (whole entry): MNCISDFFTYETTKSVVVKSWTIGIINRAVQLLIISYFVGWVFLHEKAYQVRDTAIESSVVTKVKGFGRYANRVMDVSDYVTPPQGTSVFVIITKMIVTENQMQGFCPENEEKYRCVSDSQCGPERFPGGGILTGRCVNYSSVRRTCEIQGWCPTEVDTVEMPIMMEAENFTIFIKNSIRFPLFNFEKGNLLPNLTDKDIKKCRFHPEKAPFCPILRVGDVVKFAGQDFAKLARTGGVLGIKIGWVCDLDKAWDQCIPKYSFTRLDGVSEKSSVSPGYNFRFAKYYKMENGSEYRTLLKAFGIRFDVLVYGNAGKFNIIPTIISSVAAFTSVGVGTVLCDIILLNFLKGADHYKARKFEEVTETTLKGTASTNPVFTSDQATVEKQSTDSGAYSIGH
Nature of the assay: Antagonist activity at P2X3R in mouse TG sensory neurons assessed as inhibition of P2X3R agonist alpha,beta-meATP-induced current at 1 uM at -65 mV holding potential by whole cell voltage clamp method relative to control. Summed up:
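Mouse trigeminal sensory neurons were recorded by whole-cell patch clamp. Test compound (0.001–10 μM) was applied before 10 μM α,β-meATP, and inhibition of the agonist-evoked P2X3 current was measured. IC50 was taken from concentration–inhibition curves. N = 5–6 cells.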

The target of assay [2] is T2, P2X purinoceptor 3 (Homo sapiens) (UniProt P56373).
T2 sequence (whole entry): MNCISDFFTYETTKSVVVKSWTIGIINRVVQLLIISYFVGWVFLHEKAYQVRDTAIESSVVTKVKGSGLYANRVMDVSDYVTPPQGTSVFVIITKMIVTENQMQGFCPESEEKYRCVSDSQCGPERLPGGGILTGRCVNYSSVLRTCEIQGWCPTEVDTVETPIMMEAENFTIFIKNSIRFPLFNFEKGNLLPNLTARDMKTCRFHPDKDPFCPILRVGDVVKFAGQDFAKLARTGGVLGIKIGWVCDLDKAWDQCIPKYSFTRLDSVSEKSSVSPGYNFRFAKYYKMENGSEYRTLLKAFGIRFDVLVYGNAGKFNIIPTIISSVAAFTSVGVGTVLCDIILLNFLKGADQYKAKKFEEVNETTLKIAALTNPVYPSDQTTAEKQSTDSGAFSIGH
The assay is described as follows: Antagonist activity at human P2X3R transfected in human 1321N1 cells assessed as inhibition of ATP-induced calcium influx relative to control. In kind it is cell-based. As to conditions: concentration not given here. Summed up:
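1321N1 astrocytoma cells stably expressing human P2X1, P2X2, P2X3 or P2X4 receptor. Calcium influx was induced by ATP at the EC80 for each subtype. Results are given as IC50 (μM) or % inhibition at the indicated concentration.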

For orientation: inhibition means how much of the control response was suppressed. Regarding `Nc1ncnc2c1ncn2[C@@H]1O[C@H](COP(=O)(O)OP(=O)(O)OP(=O)(O)O)[C@H]2OCO[C@H]21`, the inhibition in assay [1] was 25%; in assay [2], 8%.
